The list is not random: actives were taken first. Their share in the collection is about 3.5%.
RGS4 pot – RGS4 potentiation or activation. HEK293 M3R/inducible RGS4, carbachol calcium flux Fluo4; active compounds read low. B-score at 10 µM. 310,000 tested, 0.92% active. AID 463111;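 active means B-score of the integrated calcium signal more than 4 SD below the library mean, with starting fluorescence not abnormally high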;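 further: negative B-score means reduced calcium response which marks RGS4 activation or potentiation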
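Also added: carbachol at ECmax as muscarinic agonist stimulus; Assay system: HEK293 cells with stable M3R and inducible RGS4; Timing: overnight RGS4 induction, 30 min dye load 37 °C, 20 min compound RT; Measured by: Fluo4-AM (2 µM) calcium-flux fluorescence, kinetic read.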
MrgX1 allo act – human MrgX1 positive allosteric modulation, primary screen; B-score at 10 µM; MrgX1-HEK293, Fluo-4 calcium flux, FDSS; active compounds read high; AID 588675; 310,000 tested, 0.63% active; Q96LB2;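 active means plate-corrected calcium response at least 3 library SD above typical, normal starting fluorescence, not activating the receptor alone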;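 further: compound read alongside a low EC10 to EC30 dose of BAM8-22 agonist; peak minus trough fluorescence over baseline measured at the second addition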
Target sequence (Q96LB2 whole entry, looked up): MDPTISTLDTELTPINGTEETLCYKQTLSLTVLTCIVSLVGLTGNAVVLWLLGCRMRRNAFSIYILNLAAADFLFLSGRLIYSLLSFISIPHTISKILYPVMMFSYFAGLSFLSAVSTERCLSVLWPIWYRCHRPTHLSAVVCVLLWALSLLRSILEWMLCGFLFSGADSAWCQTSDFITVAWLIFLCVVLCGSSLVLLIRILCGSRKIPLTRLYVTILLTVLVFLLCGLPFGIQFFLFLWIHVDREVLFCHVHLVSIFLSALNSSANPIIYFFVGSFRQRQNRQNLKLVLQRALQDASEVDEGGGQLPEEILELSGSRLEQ
MrgX1 antagonist – human MrgX1 receptor antagonism, primary screen. MRGX1-HEK293 calcium flux, Fluo-4, BAM8-22 antagonism; active compounds read low. B-score at 10 µM. 310,000 tested, 1.3% active;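 active means calcium-response B-score plate-corrected more than 3 library SD below zero, starting fluorescence within 5 deviations, no agonist response on first addition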;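 further: peak minus trough fluorescence over baseline after final BAM8-22 challenge near maximal dose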
RGS4 block – human RGS4 inhibition | P49798 | HEK293 M3R/RGS4 inducible, Fluo-4 calcium flux; active compounds read high; triggered by carbachol at its EC20 | B-score at 10 µM | 310,000 tested, 0.45% active | AID 463165;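 active means B-score, a plate-corrected calcium signal, over three deviations above library mean, with baseline fluorescence within five deviations of library mean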;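 further: RGS4 expression induced by doxycycline in cells with stable M3 receptor; B-score is computed from the integrated fluorescence ratio over baseline after carbachol; higher B-score means a larger calcium signal and so more RGS4 inhibition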
Target sequence (P49798 whole entry, looked up): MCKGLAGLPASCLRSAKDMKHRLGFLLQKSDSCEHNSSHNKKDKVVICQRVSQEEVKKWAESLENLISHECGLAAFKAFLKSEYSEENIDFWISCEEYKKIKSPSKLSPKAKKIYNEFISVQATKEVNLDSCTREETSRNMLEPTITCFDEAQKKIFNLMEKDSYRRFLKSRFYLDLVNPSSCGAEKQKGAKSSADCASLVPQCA
MrgX1 agonist – human MrgX1 receptor agonism, primary screen; Q96LB2; MrgX1-HEK293 cells, Fluo-4 calcium fluorescence, agonist mode; active compounds read high; 310,000 tested, 0.44% active; AID 588627; B-score at 10 µM;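 active means calcium response B-score plate-corrected fluorescence ratio at least 3 library SD, with starting fluorescence B-score inside 5 SD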
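Assay system: stable human MrgX1 HEK293 cell line. Quantity: 15,000 cells per well. Schedule: cells plated overnight, dye loaded 0.5 h 37 °C, 0.5 h room temperature. Detection: Fluo-4 NW calcium-flux fluorescence, kinetic read. Read-out basis: peak-minus-minimum fluorescence over baseline, converted to B scores. Control set: positive and negative control wells on each plate.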
Numbers without * were called inactive.

Cc1cc(C)c2cc3c(N)c(C(=O)N4CCc5ccccc5C4)sc3nc2c1 was read as RGS4 pot -7.96*, MrgX1 allo act inactive, MrgX1 antagonist -8.46*, RGS4 block inactive and MrgX1 agonist inactive.
Screening CC(C)=CCC12Oc3cc(O)ccc3C1(O)Oc1cc3c(c(O)c1C2=O)C=CC(C)(C)O3 (stereo unspecified) returned RGS4 pot -7.29*, MrgX1 allo act inactive, MrgX1 antagonist inactive, RGS4 block inactive and MrgX1 agonist inactive.
`CCOC(=O)c1cnc2c(C)c(Cl)ccc2c1NCCCN1CCOCC1` gave RGS4 pot inactive, MrgX1 allo act 9.1*, MrgX1 antagonist inactive, RGS4 block inactive and MrgX1 agonist inactive.
`O=C(Nc1nc(-c2ccc3c(c2)OCO3)cs1)C1COc2ccccc2O1` (stereo unspecified) gave RGS4 pot -7.55*, MrgX1 allo act inactive, MrgX1 antagonist inactive, RGS4 block inactive and MrgX1 agonist inactive.
`CCOC(=O)N1CCN(C(=O)CS(=O)Cc2nc(-c3ccc(OC)c(OC)c3)oc2C)CC1` (stereo unspecified) gave RGS4 pot inactive, MrgX1 allo act inactive, MrgX1 antagonist inactive, RGS4 block inactive and MrgX1 agonist inactive.
For Cc1ccc(OCc2csc(N)n2)cc1 the results were RGS4 pot inactive, MrgX1 allo act inactive, MrgX1 antagonist inactive, RGS4 block inactive and MrgX1 agonist inactive.
Screening CC(C(=O)OCC(=O)c1ccc(Br)cc1)N1C(=O)C2C3C=CC(C3)C2C1=O (stereo unspecified) returned RGS4 pot inactive, MrgX1 allo act inactive, MrgX1 antagonist inactive, RGS4 block inactive and MrgX1 agonist inactive.
COC(=O)c1ccc(C(NC(=O)OCc2ccccc2)/C(F)=C/[C@@H](C)C(=O)NCc2ccc(OC)c(OC)c2)cc1 (stereo partly specified) was read as MrgX1 allo act inactive, MrgX1 antagonist inactive and MrgX1 agonist inactive.
For O=C(Nc1cccc(Cl)c1)C1C2CCC3C(CCC21)C3(Cl)Cl (stereo unspecified) the results were RGS4 pot -7.49*, MrgX1 allo act inactive, MrgX1 antagonist inactive, RGS4 block inactive and MrgX1 agonist inactive.
NC(=O)Cn1c(=O)n(CC(=O)N2CCCCC2)c(=O)c2sccc21 was read as RGS4 pot inactive, MrgX1 allo act inactive, MrgX1 antagonist inactive, RGS4 block inactive and MrgX1 agonist inactive.
Cc1cc(O)c(C(=O)/C=C/c2ccc(Cl)cc2)c(=O)o1 was read as RGS4 pot inactive, MrgX1 allo act inactive, MrgX1 antagonist inactive, RGS4 block inactive and MrgX1 agonist inactive.
Screening CCOC(=O)C1=NN(c2ccc(Cl)cc2)C(c2ccccc2)CC1=O (stereo unspecified) returned RGS4 pot inactive, MrgX1 allo act inactive, MrgX1 antagonist -7.8*, RGS4 block inactive and MrgX1 agonist inactive.
`CCC(C)N(C(=O)COc1ccccc1C(=O)NCc1ccccc1)C1CCS(=O)(=O)C1` (stereo unspecified) gave RGS4 pot inactive, MrgX1 allo act inactive, MrgX1 antagonist -6.16*, RGS4 block inactive and MrgX1 agonist inactive.
For CCC(C(=O)OCCOCCN(CC)CC)c1ccccc1 (stereo unspecified) the results were RGS4 pot inactive, MrgX1 allo act inactive, MrgX1 antagonist inactive, RGS4 block inactive and MrgX1 agonist inactive.
Cc1cc(OCC(=O)NNC(=S)NC(=O)c2cccs2)ccc1Cl was read as RGS4 pot -7.8*, MrgX1 allo act 8.41*, MrgX1 antagonist inactive, RGS4 block inactive and MrgX1 agonist inactive.
Nc1c2c(nc3ccc(Br)cc13)N(C1CCCCC1)CC2 was read as RGS4 pot inactive, MrgX1 allo act 14.4*, MrgX1 antagonist inactive, RGS4 block inactive and MrgX1 agonist inactive.
O=c1[nH]c(CN2CCN(S(=O)(=O)c3cccs3)CC2)nc2c(Br)cc(Br)cc12 was read as RGS4 pot inactive, MrgX1 allo act inactive, MrgX1 antagonist inactive, RGS4 block inactive and MrgX1 agonist inactive.
`O=C1c2cccc3c([N+](=O)[O-])ccc(c23)C(=O)N1O` gave RGS4 pot inactive, MrgX1 allo act inactive, MrgX1 antagonist -8.56*, RGS4 block inactive and MrgX1 agonist inactive.
Screening CCOC(=O)C1=C(c2ccccc2)NC(N)=NC1c1ccc(OCc2ccc(C(=O)OC)cc2)cc1 (stereo unspecified) returned RGS4 pot -6.98*, MrgX1 allo act inactive, MrgX1 antagonist inactive, RGS4 block inactive and MrgX1 agonist inactive.
`Cc1ccccc1C(=O)NNc1ccc([N+](=O)[O-])cc1` gave RGS4 pot inactive, MrgX1 allo act inactive, MrgX1 antagonist -6.85*, RGS4 block inactive and MrgX1 agonist inactive.
Cc1cc(C)n(-c2ccc(C(=O)O)cc2)n1 was read as RGS4 pot inactive, MrgX1 allo act inactive, MrgX1 antagonist inactive, RGS4 block inactive and MrgX1 agonist inactive.
CCOc1cc(/C=C/c2nc3cc(C)c(C)cc3s2)ccc1OCC(=O)N1CCOCC1 was read as RGS4 pot inactive, MrgX1 allo act inactive, MrgX1 antagonist inactive, RGS4 block inactive and MrgX1 agonist inactive.
`CCOc1cc2[nH]c(=O)n(CCCC(=O)N(C)Cc3ccccc3)c(=O)c2cc1OCC` gave RGS4 pot inactive, MrgX1 allo act 7.92*, MrgX1 antagonist inactive, RGS4 block inactive and MrgX1 agonist inactive.
For CC1CCN(CCOc2ccc(C(=O)c3ccccc3)cc2)CC1 the results were RGS4 pot inactive, MrgX1 allo act inactive, MrgX1 antagonist inactive, RGS4 block inactive and MrgX1 agonist inactive.
Cc1ccccc1S(=O)(=O)Oc1ccc2ccc(O)cc2c1 was read as RGS4 pot -8.88*, MrgX1 allo act inactive, MrgX1 antagonist inactive, RGS4 block inactive and MrgX1 agonist inactive.
`CCN1C(=O)[C@H]2[C@@H](c3ccc(-c4ccccc4)cc3)N[C@@](CC(C)C)(C(=O)OC)[C@H]2C1=O` gave RGS4 pot inactive, MrgX1 allo act inactive, MrgX1 antagonist inactive, RGS4 block inactive and MrgX1 agonist inactive.
Screening CN(C)CCCNC(=O)/C(=N\O)c1ccccc1 returned RGS4 pot inactive, MrgX1 allo act inactive, MrgX1 antagonist inactive, RGS4 block inactive and MrgX1 agonist inactive.
Screening COc1ccc(CCNC(=O)c2cc3c(=O)n4ccccc4nc3n(C3CCCCC3)c2=N)cc1 returned RGS4 pot -7.13*, MrgX1 allo act inactive, MrgX1 antagonist inactive, RGS4 block inactive and MrgX1 agonist inactive.
For CCc1cc(C(=O)N2CCCC(CO)(Cc3ccc(F)cc3)C2)n(C)n1 (stereo unspecified) the results were RGS4 pot inactive, MrgX1 allo act inactive, MrgX1 antagonist inactive, RGS4 block inactive and MrgX1 agonist inactive.
`COc1ccc(C(=O)O)cc1S(=O)(=O)N1CCSCC1` gave RGS4 pot inactive, MrgX1 allo act inactive, MrgX1 antagonist inactive, RGS4 block inactive and MrgX1 agonist inactive.

Screening data from PubChem BioAssay.
